Data from ChEMBL document CHEMBL4043282, “Discovery of the First Potent, Selective, and Orally Bioavailable Signal Peptide Peptidase-Like 2a (SPPL2a) Inhibitor Displaying Pronounced Immunomodulatory Effects In Vivo” (J Med Chem, 2018).
The source made the active and inactive calls. The calls are words filed in the database; no cut-off is given here.

Tests used:
Rattus norvegicus [1] = assay: Dose normalized drug uptake in Wistar rat at 10 mg/kg, po bid measured up to 7 hrs by LC/MS/MS analysis; type: ADME, organism-based, Wister; settings: in vivo
[2] = target: T1, Signal peptide peptidase-like 2A (Homo sapiens, UniProt Q8TCT8); assay: Inhibition of human SPPL2a expressed in human U2OS cells using EGFP-labeled TNFalpha (1 to 76 residues) NTF as substrate after 24 hrs by Hoechst staining based high content imaging analysis; type: cell-based
T1 sequence (Q8TCT8 whole entry): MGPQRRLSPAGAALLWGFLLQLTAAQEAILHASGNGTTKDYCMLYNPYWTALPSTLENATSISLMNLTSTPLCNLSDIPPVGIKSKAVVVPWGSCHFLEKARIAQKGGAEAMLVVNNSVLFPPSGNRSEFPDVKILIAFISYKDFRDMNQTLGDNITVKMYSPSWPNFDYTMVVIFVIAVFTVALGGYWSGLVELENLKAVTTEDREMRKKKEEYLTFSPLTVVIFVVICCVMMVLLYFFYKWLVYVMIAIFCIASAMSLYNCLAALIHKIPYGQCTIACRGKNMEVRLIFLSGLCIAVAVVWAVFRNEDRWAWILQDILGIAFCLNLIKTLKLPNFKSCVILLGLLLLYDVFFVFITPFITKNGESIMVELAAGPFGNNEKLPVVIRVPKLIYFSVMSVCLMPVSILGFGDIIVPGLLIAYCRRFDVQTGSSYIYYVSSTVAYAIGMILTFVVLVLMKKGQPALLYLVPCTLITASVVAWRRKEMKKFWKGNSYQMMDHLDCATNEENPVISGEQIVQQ
Outline: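 Stable U-2 OS lines expressing human SPPL2a, SPPL2b or SPP constitutively (mouse SPPL2a line analogous, mouse TNFα(aa1-77)-NTF-EGFP-NLS) with doxycycline-inducible EGFP substrate. 3000 cells/well, 3−4 h, then 11-point inhibitor 100 μM to 1 nM, 0.9% DMSO, 5 μg/mL doxycycline, 24 h 37 °C. PFA fixed, Hoechst nuclei; nuclear minus cytoplasmic EGFP intensity; inhibition vs 0.5 μM reference and DMSO; IC50 by nonlinear regression.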

[3] = target: T2, Signal peptide peptidase-like 2A (Rattus norvegicus, UniProt D3ZNG3); assay: Inhibition of rat SPPL2a expressed in human U2OS cells using EGFP-labeled TNFalpha (1 to 77 residues) NLS as substrate after 24 hrs by Hoechst staining based high content imaging assay; type: cell-based
T2 sequence (D3ZNG3 whole entry): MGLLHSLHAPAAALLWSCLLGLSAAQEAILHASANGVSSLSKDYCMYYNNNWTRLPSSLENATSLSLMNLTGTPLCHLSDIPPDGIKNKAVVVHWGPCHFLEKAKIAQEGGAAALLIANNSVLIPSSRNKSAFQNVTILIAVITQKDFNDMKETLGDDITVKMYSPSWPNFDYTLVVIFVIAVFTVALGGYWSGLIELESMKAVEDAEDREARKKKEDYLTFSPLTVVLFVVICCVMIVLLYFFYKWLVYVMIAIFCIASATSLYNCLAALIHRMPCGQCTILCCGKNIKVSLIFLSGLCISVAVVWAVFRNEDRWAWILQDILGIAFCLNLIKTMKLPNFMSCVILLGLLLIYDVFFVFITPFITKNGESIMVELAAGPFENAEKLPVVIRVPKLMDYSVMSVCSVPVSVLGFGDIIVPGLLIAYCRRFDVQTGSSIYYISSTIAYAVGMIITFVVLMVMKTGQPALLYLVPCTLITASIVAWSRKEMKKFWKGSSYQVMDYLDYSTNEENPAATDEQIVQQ
Outline: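 Stable U-2 OS line with constitutive rat SPPL2a and doxycycline-inducible rat TNFα(aa1-77)-NTF–EGFP-NLS; 3000 cells/well, 3–4 h at 37 °C, then inhibitor in doxycycline medium, 11-point, 100 μM–1 nM final (0.9% DMSO, 5 μg/mL doxycycline), 24 h. PFA fixation, Hoechst nuclei; nuclear minus cytoplasmic-ring EGFP intensity. Normalised to DMSO and reference-inhibitor controls; IC50 by nonlinear regression.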

Mus musculus [4] = assay: In vivo inhibition of SPPL2a in mouse assessed as accumulation of CD74/p8 in splenocyte lysate at 10 mg/kg administered via oral gavage as single dose measured 16 hrs post dose by Western blot method relative to control; type: functional
Outline: (§1)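 Mice gavaged in 0.5% MC:0.5% Tween or PEG:D5W 3:1. Spleens dissociated, red cells lysed with ACK, 1 × 10^6 cells lysed with protease inhibitors; 18 μg lysate on 10% gel, blotted, CD74 full length and p8 detected with rat anti-mouse CD74 In-1 and Alexa488 anti-rat IgG, LiCor scan; p8/full-length ratio expressed as percent of reference compound ratio.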

[5] = Total plasma concentration in mouse at 10 mg/kg administered via oral gavage measured after 16 hrs post dose by LC/MS/MS analysis; type: ADME, organism-based
Outline: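 Mice dosed by oral gavage in 0.5% MC:0.5% Tween or PEG:D5W 3:1. 50 μL blood taken retro-orbitally into LiHep tubes; in chronically dosed animals the trough sample came before the morning dose. Kept on ice, plasma separated by centrifugation at 2823g, 5 min, stored at −20 °C until analysis.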

Rattus norvegicus [6] = assay: In vivo inhibition of SPPL2a in Lewis rat assessed as accumulation of CD74/p8 in blood at 1 mg/kg first dose administered via oral gavage followed by second dose after 8 hrs measured 16 hrs post second dose by Western blot method; type: functional, organism-based
Outline: (§2)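 Rat blood (200 μL) red cells lysed with RBC lysis buffer three times, pellet lysed in Tris pH 6.8/NaCl/EDTA/Triton X-100/deoxycholate with protease inhibitors; Western blot for CD74/p8 with affinity-purified antibody specific for rat CD74/p8 at 1:200.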

Rattus norvegicus [7] = assay: In vivo inhibition of SPPL2a in Lewis rat assessed as accumulation of CD74/p8 in blood at 3 mg/kg first dose administered via oral gavage followed by second dose after 8 hrs measured 16 hrs post second dose by Western blot method; type: functional, organism-based; outline: as §2
Mus musculus [8] = assay: In vivo inhibition of gamma-secretase dependent Notch1 signaling in mouse assessed as effect on Hes1 mRNA level in thymus at 3 to 30 mg/kg, po bid administered at 8 and 16 hrs dosing interval between first and second dose respectively for 11 days measured 16 hrs post last dose on day 12 by RT-PCR analysis; type: organism-based
Outline: (§3)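 Thymus and jejunum excised into RNALater, 4 °C overnight, washed, frozen at −80 °C; total RNA from 10 mg tissue by MagNA Pure LC; Hes1 measured by TaqMan real-time PCR; significance by two-tailed heteroscedastic Student's t-test.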

[9] = Stability in human liver microsomes at […] preincubated for 3 mins followed by NADPH addition measured after 1 hr in presence of GSH and [13C2-15N-glycine]-GSH by HPLC/MS method; type: ADME, microsome; settings: read-out: Stability
Mus musculus [10] = assay: In vivo inhibition of SPPL2a in mouse assessed as increase in CD74/p8 accumulation in splenocytes at 100 mg/kg, po administered as single dose measured after 4 hrs by Western blot method; type: functional, organism-based
Mus musculus [11] = assay: In vivo inhibition of SPPL2a in mouse assessed as accumulation of CD74/p8 in splenocyte lysate at 150 mg/kg administered via oral gavage as single dose measured 16 hrs post dose by Western blot method; type: functional, organism-based; outline: as §1
Mus musculus [12] = assay: In vivo inhibition of mouse gamma-secretase assessed as effect on Hes1 mRNA level in thymus up to 100 mg/kg, po administered as single dose by RT-PCR method; type: organism-based; outline: as §3

Druguptake/dose (Rattus norvegicus [1]) [nM]	IC50 [2] [nM]	IC50 [3] [nM]	concentration at 16 h [5] [nM]	remaining at 1 h [9] [%]	Compound	inhibition in vivo at 10 mg/kg (Mus musculus [4]) [%]	inhibition (Rattus norvegicus [6])	inhibition (Rattus norvegicus [7])	Activity (Mus musculus [8])	Activity (Mus musculus [10])	inhibition (Mus musculus [11])	Activity (Mus musculus [12])
421	160	56	11.8		Cc1ncc(F)cc1NC(=O)C[C@H](C(=O)N[C@@H]1C(=O)N2CC3(CC3)CN2C(=O)c2ccccc21)C1CC1	50	Active	Active	Non-Toxic			
				70.8	Cc1ccccc1NC(=O)C[C@@H](C)C(=O)N[C@@H]1C(=O)N2CCCN2Cc2ccccc21					Active	Active	Non-Toxic
